Experimental data from ChEMBL document CHEMBL1147365, “A screen for inhibitors of DNA recombination: identification of two new spirostanol glycosides from Chamaedorea linearis” (J Nat Prod, 1993).
The source made the active and inactive calls. No cut-off for these calls is given here.

What was measured:
Saccharomyces cerevisiae [1] = assay: DNA damaging activity against […] assessed as drug concentration required to produce 12 mm zone of inhibition up to 800 ug/well by agar diffusion assay; type: functional, organism-based; settings: W303-1A
L1210 [2] = assay: Antiproliferative activity against mouse L1210 cells; type: functional, cell-based
How it was run: (§1)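 Murine L1210 cells were grown in suspension culture and proliferation was measured.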

Saccharomyces cerevisiae [3] = assay: DNA damaging activity against […] assessed as drug concentration required to produce 12 mm zone of inhibition by agar diffusion assay; type: functional, W303-1A
L1210 [4] = assay: Antiproliferative activity against mouse L1210 cells up to 32 uM; type: functional, cell-based; how it was run: as §1

## C[C@@H]1O[C@@H](O[C@H]2CC[C@]3(C=O)[C@H]4CC[C@]5(C)[C@@H](C6=CC(=O)OC6)CC[C@]5(O)[C@@H]4CC[C@]3(O)C2)[C@H](O)[C@H](O)[C@H]1O
Saccharomyces cerevisiae [1]
  Activity: inactive

## CO[C@H]1[C@H](O)[C@H](O[C@H]2CC[C@@]3(C)[C@H](CC[C@@H]4[C@@H]3CC[C@]3(C)[C@@H](C5=CC(=O)OC5)CC[C@]43O)C2)O[C@@H](C)[C@@H]1O
Saccharomyces cerevisiae [1]
  Activity: inactive

## C[C@H]1CC[C@@]2(OC1)O[C@H]1C[C@H]3[C@@H]4CC[C@H]5C[C@@H](O)C[C@@H](O[C@H]6O[C@@H](C)[C@@H](O)[C@@H](O)[C@@H]6O)[C@]5(C)[C@H]4CC[C@]3(C)[C@H]1[C@@H]2C [BRISBAGENIN FUCOSIDE]
L1210 [2]
  IC50: 5 µM
Saccharomyces cerevisiae [3]
  IC12: 2.6 µg
L1210 [4]
  Activity: inactive

## C[C@H]1O[C@@H](O[C@H]2[C@@H](O)C[C@H](O[C@H]3[C@@H](O)C[C@H](O[C@H]4CC[C@@]5(C)[C@H](CC[C@@H]6[C@@H]5CC[C@]5(C)[C@@H](C7=CC(=O)OC7)[C@@H](O)C[C@]65O)C4)O[C@@H]3C)O[C@@H]2C)C[C@H](O)[C@@H]1O
Saccharomyces cerevisiae [1]
  Activity: inactive

## C[C@H]1O[C@@H](O[C@H]2[C@@H](O)C[C@H](O[C@H]3[C@@H](O)C[C@H](O[C@H]4CC[C@@]5(C)[C@H](CC[C@@H]6[C@@H]5C[C@@H](O)[C@]5(C)[C@@H](C7=CC(=O)OC7)CC[C@]65O)C4)O[C@@H]3C)O[C@@H]2C)C[C@H](O)[C@@H]1O
Saccharomyces cerevisiae [1]
  Activity: inactive

## C[C@@H]1O[C@@H](O[C@H]2C[C@@H](O)[C@]3(CO)[C@H]4[C@H](O)C[C@]5(C)[C@@H](C6=CC(=O)OC6)CC[C@]5(O)[C@@H]4CC[C@]3(O)C2)[C@H](O)[C@H](O)[C@H]1O
Saccharomyces cerevisiae [1]
  Activity: inactive

## C[C@H]1CC[C@@]2(OC1)O[C@H]1C[C@H]3[C@@H]4CC[C@H]5C[C@@H](O)C[C@@H](O[C@H]6O[C@@H](C)[C@@H](OS(=O)(=O)O)[C@@H](O)[C@@H]6O)[C@]5(C)[C@H]4CC[C@]3(C)[C@H]1[C@@H]2C
Saccharomyces cerevisiae [3]
  IC12: 3.5 µg
L1210 [4]
  Activity: inactive

## CO[C@H]1C[C@H](O[C@H]2CC[C@]3(C=O)[C@H]4CC[C@]5(C)[C@@H](C6=CC(=O)OC6)CC[C@]5(O)[C@@H]4CC[C@]3(O)C2)O[C@H](C)[C@H]1O[C@H]1O[C@@H](CO)[C@H](O[C@@H]2O[C@H](CO)[C@@H](O)[C@H](O)[C@H]2O)[C@@H](O)[C@@H]1O
Saccharomyces cerevisiae [1]
  Activity: inactive
